Published values gathered from unrelated publications.
Target: Mitogen-activated protein kinase 1 (MAPK1, Homo sapiens, UniProt P28482)

Structure (SMILES)	assay	conditions	remaining binding [%]
Cc1cnn2ncc(-c3ccnc(N(C)C)n3)c2c1	binding	1 µM	100
Nc1ncc2c(n1)-c1c([nH]c3ccc(C#CC4CC4)cc13)CCCC2	binding, competition with immobilised ligand	1 µM	100
C[C@H]1CCN(c2nccc(-c3cnn4ncccc34)n2)C1	binding	1 µM	100
CSc1cccnc1N1CCN(Cc2nc3ccccc3[nH]2)CC1	cell-free assay, competition with immobilised ligand	1 µM	93
C[C@@H](c1ccc(-n2cnc3c(N)ncnc32)cc1)N1CCc2nn(C)c(Cc3ccccc3)c2C1=O	binding, competition with immobilised ligand	0.1 µM	91
O=C(NCC1CCOCC1)c1n[nH]cc1NC(=O)c1c(F)cccc1F	binding, competition with immobilised ligand	1 µM	87
COc1cnc(Nc2cccc(S(N)(=O)=O)c2)nc1N1CCN(c2ccccc2)CC1	binding, competition with immobilised ligand	1 µM	100
C[C@@H]1CN(c2cc(-c3n[nH]c4ccc(OC5(C)CC5)cc34)ncn2)C[C@H](C)O1	cell-free assay, competition with immobilised ligand	0.1 µM	98
C=CC(=O)N1CCC(C(=O)NCC(=O)N2CCN(c3nc(-c4cnc(N)nc4C(F)F)nc(N4CCOCC4)n3)CC2)CC1	binding, competition with immobilised ligand	1 µM	98
O=C(c1ccc(Nc2ncc(Cl)c(-c3cc4ccccc4s3)n2)cc1)N1CCC(N2CCCC2)CC1	binding, competition with immobilised ligand	1 µM	100
CO[C@@H](C)c1c(Nc2ccc([C@H](N(C)C(=O)C3CCS(=O)(=O)CC3)C(F)(F)F)cc2)cnc2cc(Cl)nn12	cell-free assay, competition with immobilised ligand	1 µM	100
O=C(c1ccc(Nc2nccc(-c3cc4ccccc4s3)n2)cc1)N1CCC(N2CCCC2)CC1	binding, competition with immobilised ligand	1 µM	100
CN(C)c1ncc(F)c(-c2cnn3ncccc23)n1	binding	1 µM	82
Cc1c(C(=O)O)cc(-c2ccc(C3CCNCC3)cc2)c2ccc(-c3ccc(C(F)(F)F)cc3)cc12	binding, competition with immobilised ligand	1 µM	100
c1cnn2ncc(-c3ccnc(N4CCC45COC5)n3)c2c1	binding	1 µM	100
C[C@H](c1cccc(C#N)c1)n1cc(Cl)cc(C(N)=O)c1=N	cell-free assay, competition with immobilised ligand	1 µM	93
CC1CCCN1c1nccc(-c2cnn3ncccc23)n1 (stereo not shown)	binding	1 µM	95
CCCOc1ccc([C@H]2[C@H](C(=O)O)[C@@H](c3ccc4c(c3)OCO4)CN2CC(=O)Nc2c(CC)cccc2CC)cc1	cell-free assay, competition with immobilised ligand	1 µM	100
N[C@@H]1CCN(c2nccc(-c3cnn4ncccc34)n2)C1	binding	1 µM	100
COc1ncc2cc3ccccc3nc2c1C#N	cell-free assay, competition with immobilised ligand	5 µM	100
O=C(NCCCN1CCOCC1)c1ccc(Nc2ncc(Cl)c(-c3ccc(Cl)s3)n2)cc1	binding, competition with immobilised ligand	1 µM	100
CN(CCCC(F)(F)F)c1nccc(-c2cnn3ncccc23)n1	binding	1 µM	100
